The source of these data is PubChem BioAssay.

A short description of assay [1]: inhibitors of TNFa-induced NFkB p65 translocation, primary screen, imaging, HUVEC, MLSMR starter and 10KST1 sets (AID 438;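 active means inhibition above 20% together with a positive visual image hit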;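 further: compound added about 3h40 before a 20 min TNFalpha stimulation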;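 on inhibition: signal is the nuclear over cytoplasmic p65 intensity ratio per well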). The settings on record: HUVEC TNFa-induced p65 nuclear translocation; cell count: measured here: nuclei count (cytotoxicity indicator), at 2.08 µM; inhibition: at 2 µM, stronger effect = higher value, 0% TNFa-plus-vehicle, 100% no-TNFa wells.
A short description of assay [2]: endothelial E-selectin expression blockers – imaging, HUVEC, immunofluorescence, MLSMR starter and 10KST1 sets, primary screen (AID 487;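 active means visually confirmed hit in the image check and inhibition above 20%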;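 on inhibition: signal is fraction of cell area covered by stained E-selectin grains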;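 on nuclei count: 100% = median nuclei count of all wells on the same plate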). The settings on record: HUVEC TNFalpha-induced E-selectin immunofluorescence imaging, at 2 µM; inhibition: stronger effect = higher value; nuclei count: measured here: cell number, toxicity.
Assay [3] in a line: Primary imaging screen for DUSP6 inhibitors that restore phospho-Erk in transfected HeLa cells, chemical complementation (AID 609;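 active means compounds giving at least 50% inhibition in the cell-based MKP-3 phosphatase rescue imaging test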;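 on inhibition: phospho-Erk level distribution per well compared with pooled transfected vehicle control wells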). The settings on record: HeLa MKP-3 transfected, phospho-Erk imaging KS statistic, at 10 µM, cells stimulated with TPA for 15 min.
For assay [4], the target named is Dual specificity protein phosphatase 6 (Homo sapiens) (UniProt Q16828). Described as above. The settings on record: HeLa MKP-3 transfected, phospho-Erk imaging KS statistic; at 10 µM; stronger effect = higher value; cells stimulated with TPA for 15 min.
Chain of Dual specificity protein phosphatase 6 (Homo sapiens) (Q16828 whole entry, looked up): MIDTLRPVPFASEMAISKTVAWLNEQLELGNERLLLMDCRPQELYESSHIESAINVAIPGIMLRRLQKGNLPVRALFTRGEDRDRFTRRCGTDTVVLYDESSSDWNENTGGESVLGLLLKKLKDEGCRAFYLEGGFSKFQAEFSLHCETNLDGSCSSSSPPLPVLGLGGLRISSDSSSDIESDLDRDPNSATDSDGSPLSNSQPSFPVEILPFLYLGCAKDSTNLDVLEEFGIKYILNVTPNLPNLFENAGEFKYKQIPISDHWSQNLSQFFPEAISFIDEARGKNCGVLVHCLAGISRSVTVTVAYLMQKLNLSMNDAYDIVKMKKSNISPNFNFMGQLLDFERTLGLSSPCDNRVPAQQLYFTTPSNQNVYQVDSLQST
Assay [5] deals with Voltage-gated potassium channel subunit beta-2 (Rattus norvegicus) (UniProt P62483). As to the kind of experiment: inhibitors of rat Kvbeta2 reductase activity – biochemical, NADPH fluorescence, primary screen (AID 622;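 active means fluorescence slope higher than the sample average by over 3 SD, cut at about -0.22 in these data, passing the limit was not always enough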;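 further: slope of raw intensity against log time taken from 70 to 1610 s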). The settings on record: recombinant KvBeta, 4-cyanobenzaldehyde reduction, at 10 µM, stronger effect = higher value.
Chain of Voltage-gated potassium channel subunit beta-2 (Rattus norvegicus) (P62483 whole entry, looked up): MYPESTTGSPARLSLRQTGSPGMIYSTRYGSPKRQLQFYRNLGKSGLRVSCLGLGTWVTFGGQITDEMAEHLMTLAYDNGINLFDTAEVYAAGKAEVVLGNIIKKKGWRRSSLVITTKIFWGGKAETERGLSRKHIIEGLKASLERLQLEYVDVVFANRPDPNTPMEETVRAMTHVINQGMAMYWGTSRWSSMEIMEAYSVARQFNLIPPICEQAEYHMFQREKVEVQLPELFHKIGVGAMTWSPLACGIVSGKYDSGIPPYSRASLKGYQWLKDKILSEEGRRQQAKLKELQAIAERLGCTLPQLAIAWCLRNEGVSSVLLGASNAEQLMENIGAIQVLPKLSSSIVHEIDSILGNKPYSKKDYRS
Assay [6] has the same target. As to the kind of experiment: enhancers of rat Kvbeta2 NADPH turnover – biochemical, NADPH fluorescence, primary screen (AID 623).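 Further: fluorescence intensity change per second fitted from 20 to 320 s.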 Particulars: Recombinant KvBeta, NADPH fluorescence decrease slope, 10 min; at 10 µM; stronger effect = lower value.
The target in assay [7] is Muscarinic acetylcholine receptor M4 (Homo sapiens) (UniProt P08173). As to the kind of experiment: M4-linked GIRK flux change, two-sided – cell-based, HEK293 M4/GIRK, thallium flux, BTC-AM, M4 allosteric agonist project, primary screen (AID 625;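 active means fluorescence slope after compound addition differing from the mean of all tested samples at 99.7% confidence, mostly higher but some lower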;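 further: thallium influx through GIRK channels coupled to M4 in HEK293 cells with BTC-AM dye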). The settings on record: at 10 µM, actives lie on both sides. Summed up: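 Material: HEK293 cells with M4 receptor and GIRK channels; Times: cells overnight at 37 °C, BTC-AM loading 1 h, reads 2 min total; Technique: kinetic BTC-AM fluorescence sampled at 1 Hz, 10 s pre-addition baseline; Read-out basis: slope over 15–24 s of trace normalized to starting intensity; Controls: carbachol positive, DMSO negative.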
Chain of Muscarinic acetylcholine receptor M4 (Homo sapiens) (P08173 whole entry, looked up): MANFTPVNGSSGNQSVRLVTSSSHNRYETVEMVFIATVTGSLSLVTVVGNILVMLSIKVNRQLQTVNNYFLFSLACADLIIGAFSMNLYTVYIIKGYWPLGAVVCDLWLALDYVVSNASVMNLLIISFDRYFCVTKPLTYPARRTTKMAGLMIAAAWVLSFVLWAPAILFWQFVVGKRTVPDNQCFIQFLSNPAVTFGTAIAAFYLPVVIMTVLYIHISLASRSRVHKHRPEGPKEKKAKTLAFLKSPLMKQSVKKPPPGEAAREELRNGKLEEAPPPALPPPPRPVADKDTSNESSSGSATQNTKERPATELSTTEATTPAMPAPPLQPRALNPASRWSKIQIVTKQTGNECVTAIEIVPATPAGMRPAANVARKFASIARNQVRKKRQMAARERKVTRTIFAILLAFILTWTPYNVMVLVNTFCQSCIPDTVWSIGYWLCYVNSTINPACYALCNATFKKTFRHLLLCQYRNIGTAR

Assay [8] is described as follows: inhibitors of larval lipid processing in zebrafish, primary screen, whole organism, PED6 fluorescence, gall bladder and intestine (AID 686;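 active means a full or partial loss of lipid-probe fluorescence in the fish gall bladder, intestine or both, judged by eye; inactive means no fluorescence loss, or compound toxic to the fish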;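 further: larvae 5 to 7 days old with five fish per well; signal comes from phospholipase A2 cleavage of quenched PED6 carried via bile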). The settings on record: Zebrafish larvae PED6 lipid processing, fluorescence scoring; screened at 20 µM (by protocol). The essentials:
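Incubation: overnight exposure of larvae to compound plus PED6 / Test system: live zebrafish larvae aged 5-7 days, whole organism / Amount: 5 larvae per well / Read-out basis: visual per-well fluorescence inhibition score / Signal: visual fluorescence microscopy scoring of gall bladder, gut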

Assay [9] in a line: loss of swimming-algae plug formation – whole organism, Chlamydomonas reinhardtii, WT vs cilia-less mutant, absorbance, 96-well, primary screen (AID 463189;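 active means inhibition at or above 50% relative to wild type and mutant plate controls; inactive means inhibition below 50%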;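 further: 0% = wild type cc124 cells in DMSO and 100% = ciliumless bld1 mutant cells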). Particulars: Chlamydomonas reinhardtii gravitaxis, OD600 absorbance, 2 days; at 10 µM; stronger effect = higher value.
Where [10] appears, read: measured here: cell density z-score.
The mark [11] stands for this setting: measured here: nuclear c-Myc green intensity z-score.
[12] abbreviates: measured here: nuclear pErk red intensity z-score, stronger effect = higher value.

The structures appear in SMILES notation. The source made the active and inactive calls.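 How the source made its calls, unless noted: active means NADPH fluorescence slope more negative than the mean of all samples by about 3 SD, 99.7% confidence; inactive means the rest.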

Take `COc1ccc(/C(O)=C2/C(=O)C(=O)N(CCCN(C)C)C2c2ccccc2)cc1Cl` (stereo unspecified): the cell count in assay [1] was 690. The inhibition in assay [1] was -2% (inactive); in assay [2] it was -71.3% (inactive); in assay [4], 4.25% (inactive); in assay [9], 20.4% (inactive). Further, the nuclei count in [2] was 159%. Also, the z-score in assay [3] (setting [10]) is 0.886; in [3] (setting [11]), -1.15; in assay [3] (setting [12]), 1.23. The fluorescence slope in assay [5] is -0.452 (inactive); in assay [7], 0.00499 (inactive). Further, the NADPH fluorescence slope in assay [6] was -6.6e-05 (inactive). The result in [8] was inactive.
In the case of `COCCCn1c(C)nc2c(c1=O)c1nc3ccccc3nc1n2CCc1ccccc1`, the cell count in assay [1] came to 709. In addition, the inhibition in assay [1] is 4.3% (inactive); in assay [2], 18.7% (inactive); in [4], -9.53% (inactive); in assay [9], 8.3% (inactive). In assay [2], this compound came in with a nuclei count of 162%. Also, the z-score in assay [3] (setting [10]) is -0.739; in assay [3] (setting [11]), -0.364; in assay [3] (setting [12]) it was -0.291. The fluorescence slope in assay [5] was -0.341 (inactive); in assay [7], 0.00467 (inactive). The NADPH fluorescence slope in assay [6] is -5.1e-05 (inactive). Also, the compound was classed as inactive in [8].
For the compound `Cc1cc(C)n(CC2CC(=O)N(c3ccc(F)c(Cl)c3)C2=O)n1` (stereo unspecified), the cell count in [1] amounted to 460. In addition, the inhibition in assay [1] is -0.7% (inactive); in assay [2] it was -64.8% (inactive); in assay [4], -3.97% (inactive); in assay [9], -11.1% (inactive). In [2], this compound yielded a nuclei count of 111%. The results for the z-score in assay [3] (setting [10]), in [3] (setting [11]) and in assay [3] (setting [12]) were -0.992, 0.731 and -1.56, respectively. For the same compound, the fluorescence slope is -0.314 (inactive) in [5] and 0.00494 (inactive) in assay [7]. In addition, the NADPH fluorescence slope in [6] is 1.8e-05 (inactive). Further, the compound was classed as inactive in assay [8].
For `Cc1cc(OCC(=O)Nn2cnnc2)ccc1Br`, the cell count in assay [1] is 529. Further, the inhibition in assay [1] is -8.3% (inactive); in [2], -72.3% (inactive); in [4], -6.59% (inactive); in assay [9], -9.18% (inactive). In addition, the nuclei count in assay [2] stood at 119%. Further, the z-score in assay [3] (setting [10]) is 0.551; in assay [3] (setting [11]), 0.431; in [3] (setting [12]), 0.858. Moreover, the fluorescence slope is -0.433 (inactive) in assay [5] and 0.00434 (inactive) in assay [7]. In assay [6], the NADPH fluorescence slope is -0.00012 (inactive). Besides, in assay [8], the compound was called inactive.
Take `CCOC(=O)C1CCN(c2ncnc3c2cnn3-c2ccc(OC)cc2)CC1`: the cell count in assay [1] came out at 680. Besides, the inhibition in assay [1] was -2.1% (inactive); in [2], -138% (inactive); in [4], 13.4% (inactive); in assay [9] it was -3.46% (inactive). Besides, the nuclei count in [2] was determined as 191%. Further, the figures for the z-score in assay [3] (setting [10]), in [3] (setting [11]) and in [3] (setting [12]) were 0.032, -0.586 and 0.421, respectively. In addition, the fluorescence slope was -0.405 (inactive) in assay [5] and 0.00612 (inactive) in assay [7]. Also, the NADPH fluorescence slope in [6] was -3.9e-05 (inactive). Moreover, the compound was called inactive in assay [8].
Take `C(=N\n1cnnc1)/c1ccccn1`: in assay [1], the cell count came out at 607. The inhibition is 3.2% (inactive) in [1], -109% (inactive) in assay [2], 9.42% (inactive) in [4] and 16.5% (inactive) in assay [9]. In assay [2], this compound gave a nuclei count of 127%. Moreover, the figures for the z-score in [3] (setting [10]), in assay [3] (setting [11]) and in [3] (setting [12]) were 0.675, 3.12 and -0.143, respectively. Further, the fluorescence slope is -0.442 (inactive) in assay [5] and 0.00562 (inactive) in assay [7]. Also, the NADPH fluorescence slope in assay [6] was -0.000114 (inactive). For the same compound, the result in assay [8] was inactive.
In the case of `CCCc1nc2n[nH]c(N)c2c2c1COC(C)(C)C2`, the cell count in assay [1] was 597. For the same compound, the inhibition in assay [1] is -4% (inactive); in assay [2], -13.2% (inactive); in assay [4], -11.9% (inactive); in assay [9], 10.6% (inactive). The same compound came in with a nuclei count in [2] of 168%. Further, the z-score is -0.7 in assay [3] (setting [10]), -1.13 in [3] (setting [11]) and 1.4 in assay [3] (setting [12]). Besides, the fluorescence slope in assay [5] is -0.369 (inactive); in [7], 0.00478 (inactive). For the same compound, the NADPH fluorescence slope in assay [6] is -3.1e-05 (inactive). For the same compound, the result in [8] was inactive.
